Activity calls are given as the source filed them. The calls are words filed in the database; no cut-off is given here.
Assays:
Mus musculus [1] = test: Antidepressant activity in pargyline-pretreated mouse assessed as potentiation of DL-DOPA-induced jumping, fighting and squeaking at 100 mg/kg, po treated 4 hrs prior to DL-DOPA-challenge; type: functional, organism-based; parameters: dose 100 mg/kg
In short: (§1)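 Mice were pretreated with pargyline 40 mg/kg po, given the test drug po 4 hr before the challenge, then challenged with DL-Dopa 200 mg/kg. The motor response (motor activity, jumping, fighting, squeaking/irritability) was graded slight (1), moderate (2) or marked (3). Four mice per dose.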

Mus musculus [2] = test: Antipsychotic activity in mouse assessed as change in methamphetamine-induced hyperactivity at 5 mg/kg, po relative to control; type: functional, organism-based; parameters: dose 5 mg/kg
In short: (§2)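 Mice were premedicated po with the test compound, then given methamphetamine 3 mg/kg sc. Motor activity was counted in photocell chambers, three mice per chamber and nine per dose. Counts are mean ± SE, expressed as % change from methamphetamine-only controls. Analysis was ANOVA followed by t test or Mann-Whitney U, with p < 0.05.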

Mus musculus [3] = test: Antidepressant activity in pargyline-pretreated mouse assessed as potentiation of serotonin-induced tremor, head movements, abducted limbs and irritability at 100 mg/kg, po treated 1 hr prior to serotonin-challenge; type: functional, organism-based; parameters: dose 100 mg/kg
In short: (§3)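 Mice received pargyline 40 mg/kg po, then the test drug po. They were challenged with 5-hydroxytryptophan 100 mg/kg ip either 1 or 4 hr later. Central responses were rated on the 1–3 scale (slight, moderate, marked). Three mice per dose.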

Mus musculus [4] = test: Antidepressant activity in pargyline-pretreated mouse assessed as potentiation of serotonin-induced tremor, head movements, abducted limbs and irritability at 50 mg/kg, po treated 1 hr prior to serotonin-challenge; type: functional, organism-based; parameters: dose 50 mg/kg; in short: as §3
Mus musculus [5] = test: Antidepressant activity in pargyline-pretreated mouse assessed as potentiation of serotonin-induced tremor, head movements, abducted limbs and irritability at 25 mg/kg, po treated 1 hr prior to serotonin-challenge; type: functional, organism-based; parameters: dose 25 mg/kg; in short: as §3
Mus musculus [6] = test: Antipsychotic activity in mouse assessed as change in methamphetamine-induced hyperactivity at 50 mg/kg, po relative to control; type: functional; in short: as §2
Mus musculus [7] = test: Antidepressant activity in pargyline-pretreated mouse assessed as potentiation of DL-DOPA-induced jumping, fighting and squeaking at 25 mg/kg, po treated 4 hrs prior to DL-DOPA-challenge; type: functional, organism-based; parameters: dose 25 mg/kg; in short: as §1
Mus musculus [8] = test: Antidepressant activity in pargyline-pretreated mouse assessed as potentiation of DL-DOPA-induced jumping, fighting and squeaking at 5 mg/kg, po treated 4 hrs prior to DL-DOPA-challenge; type: functional, organism-based; parameters: dose 5 mg/kg; in short: as §1
Mus musculus [9] = test: Antipsychotic activity in mouse assessed as change in methamphetamine-induced hyperactivity at 10 mg/kg, po relative to control; type: functional; in short: as §2
Mus musculus [10] = test: Antipsychotic activity in mouse assessed as change in methamphetamine-induced hyperactivity at 20 mg/kg, po relative to control; type: functional; in short: as §2
Mus musculus [11] = test: Antidepressant activity in pargyline-pretreated mouse assessed as potentiation of DL-DOPA-induced jumping, fighting and squeaking at 10 mg/kg, po treated 4 hrs prior to DL-DOPA-challenge; type: functional, organism-based; parameters: dose 10 mg/kg; in short: as §1
Mus musculus [12] = test: Antidepressant activity in pargyline-pretreated mouse assessed as potentiation of serotonin-induced tremor, head movements, abducted limbs and irritability at 50 mg/kg, po treated 4 hrs prior to serotonin-challenge; type: functional, organism-based; parameters: dose 50 mg/kg; in short: as §3
Mus musculus [13] = test: Antidepressant activity in pargyline-pretreated mouse assessed as potentiation of serotonin-induced tremor, head movements, abducted limbs and irritability at 100 mg/kg, po treated 4 hrs prior to serotonin-challenge; type: functional, organism-based; parameters: dose 100 mg/kg; in short: as §3
Mus musculus [14] = test: Antipsychotic activity in po dosed mouse assessed as change in methamphetamine-induced hyperactivity; type: functional
In short: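 Mice were given test compound orally […] with a 4-hr pretreatment, then methamphetamine 3 mg/kg sc. Three mice were placed per photocell motor-activity chamber, with nine mice per dose. Photocell counts (mean ± SE) were compared with methamphetamine-treated controls and expressed as % change. Significance (p < 0.05) was tested by analysis of variance, then t test or Mann-Whitney U test.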

Mus musculus [15] = test: Antidepressant activity in pargyline-pretreated mouse assessed as potentiation of serotonin-induced tremor, head movements, abducted limbs and irritability at 25 mg/kg, po treated 4 hrs prior to serotonin-challenge; type: functional, organism-based; parameters: dose 25 mg/kg; in short: as §3
Mus musculus [16] = test: Antidepressant activity in pargyline-pretreated mouse assessed as potentiation of DL-DOPA-induced jumping, fighting and squeaking at 20 mg/kg, po treated 4 hrs prior to DL-DOPA-challenge; type: functional, organism-based; parameters: dose 20 mg/kg; in short: as §1
[17] = Toxicity in po dosed mouse; type: organism-based; details: in vivo
[18] = Toxicity in ip dosed mouse; type: organism-based; details: in vivo

| Structure (SMILES) | Activity (Mus musculus [1]) | Activity (Mus musculus [2]) | Activity (Mus musculus [3]) | Activity (Mus musculus [4]) | Activity (Mus musculus [5]) | Activity (Mus musculus [6]) [%] | Activity (Mus musculus [7]) | Activity (Mus musculus [8]) | Activity (Mus musculus [9]) [%] | Activity (Mus musculus [10]) [%] | Activity (Mus musculus [11]) | Activity (Mus musculus [12]) | Activity (Mus musculus [13]) | ED50 (Mus musculus [14]) [mg/kg] | Activity (Mus musculus [15]) | Activity (Mus musculus [16]) | LD50 [17] [mg/kg] | LD50 [18] [mg/kg] |
| --- | --- | --- | --- | --- | --- | --- | --- | --- | --- | --- | --- | --- | --- | --- | --- | --- | --- | --- |
| CN(C)C1CCCCC(=C2c3ccccc3CCc3ccccc32)C1 (stereo not given) | Active | inactive | inactive | inactive | inactive | 11 | Active | – | – | – | – | – | – | – | – | – | – | – |
| CN(C)CCCN1c2ccccc2CCc2ccccc21 [IMIPRAMINE] | Active | inactive | – | – | – | – | Active | inactive | 19 | 32 | Active | – | – | – | – | – | – | – |
| CN(C)CCCN1c2ccccc2CCc2ccc(Cl)cc21 [CLOMIPRAMINE] | – | – | Active | Active | Active | – | – | – | – | – | – | Active | Active | 5 | Active | – | – | – |
| CN(C)C1C=C(C2c3ccccc3C=Cc3ccccc32)CCC1 (stereo not given) | Active | inactive | Active | Active | inactive | 23 | Active | inactive | – | – | Active | Active | Active | – | inactive | Active | – | – |
| CN1C2CCC1CC(C1(O)c3ccccc3CCc3ccccc31)C2 (stereo not given) | Active | inactive | – | – | – | 11 | Active | – | – | – | – | – | – | – | – | – | – | – |
| CN1CC2C(C1)C21c2ccccc2CCc2ccc(Cl)cc21 (stereo not given) | Active | inactive | Active | inactive | inactive | 29 | Active | – | – | – | – | Active | Active | – | Active | – | – | – |
| CN1C2CCC1CC(=C1c3ccccc3CCc3ccccc31)C2 | Active | inactive | Active | inactive | inactive | 14 | inactive | – | – | – | – | inactive | inactive | – | inactive | – | 100 | 30 |

From ChEMBL document CHEMBL3272328, “Novel analogs of tricyclic psychopharmacological agents” (J Med Chem, 1976)
